# According to ChEMBL document CHEMBL1153240, “Microwave assisted synthesis and in vitro cytotoxicities of substituted (Z)-2-amino-5-(1-benzyl-1H-indol-3-yl)methylene-1-methyl-1H-imidazol-4(5H)-ones against human tumor cell lines” (2010):
# Legend:
# Assay type in all cases: functional
# MCF7 = experiment: Cytotoxicity against human MCF7 cells
# Procedure, shortened: (§1)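 NCI 60-cell-line panel, five-dose response study. Effect is plotted against log10 drug concentration for each cell line. GI50 is the molar concentration giving a 50% reduction in net protein increase relative to control cells. LC50 is the concentration lethal to 50% of cells.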
# IGROV-1 = experiment: Cytotoxicity against human IGROV1 cells; procedure, shortened: as §1
# Malme-3M = experiment: Cytotoxicity against human MALME-3M cells; procedure, shortened: as §1
# SF-268 = experiment: Cytotoxicity against human SF268 cells; procedure, shortened: as §1
# LOX IMVI = experiment: Cytotoxicity against human LOXIMVI cells; procedure, shortened: as §1
# [1] = Cytotoxicity against human […] cells; procedure, shortened: as §1
# OVCAR-8 = experiment: Cytotoxicity against human OVCAR8 cells; procedure, shortened: as §1
# SK-OV-3 = experiment: Cytotoxicity against human SKOV3 cells; procedure, shortened: as §1
# U-251 = experiment: Cytotoxicity against human U251 cells
# Procedure, shortened: (§2)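 NCI 60 human tumor cell line panel, five-dose dose-response study. Cytotoxic effect was plotted against log10 drug concentration for each cell line. GI50 is the molar concentration giving 50% reduction in net protein increase versus control cells. LC50 is the concentration lethal to 50% of cells.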
# OVCAR-3 = experiment: Cytotoxicity against human OVCAR-3 cells; procedure, shortened: as §1
# T47D = experiment: Cytotoxicity against human T47D cells; procedure, shortened: as §2
# OVCAR-4 = experiment: Cytotoxicity against human OVCAR4 cells; procedure, shortened: as §1
# 786-0 = experiment: Cytotoxicity against human 786-0 cells; procedure, shortened: as §1
# ACHN = experiment: Cytotoxicity against human ACHN cells; procedure, shortened: as §1
# K562 = experiment: Cytotoxicity against human K562 cells; procedure, shortened: as §1
# KM12 = experiment: Cytotoxicity against human KM12 cells; procedure, shortened: as §1
# SN12C = experiment: Cytotoxicity against human SN12C cells; procedure, shortened: as §1
# MDA-MB-468 = experiment: Cytotoxicity against human MDA-MB-468 cells; procedure, shortened: as §1
# NCI-H226 = experiment: Cytotoxicity against human NCI-H226 cells; procedure, shortened: as §1
# SF-295 = experiment: Cytotoxicity against human SF295 cells; procedure, shortened: as §1
# HOP-92 = experiment: Cytotoxicity against human HOP92 cells; procedure, shortened: as §1
# CCRF-CEM = experiment: Cytotoxicity against human CCRF-CEM cells; procedure, shortened: as §1
# SK-MEL-5 = experiment: Cytotoxicity against human SK-MEL-5 cells; procedure, shortened: as §1
# HOP-62 = experiment: Cytotoxicity against human HOP62 cells; procedure, shortened: as §1
# CAKI-1 = experiment: Cytotoxicity against human Caki1 cells; procedure, shortened: as §1
# SF-539 = experiment: Cytotoxicity against human SF539 cells; procedure, shortened: as §1
# SNB-19 = experiment: Cytotoxicity against human SNB19 cells; procedure, shortened: as §1
# SR = experiment: Cytotoxicity against human SR cells; procedure, shortened: as §1
# HCT-15 = experiment: Cytotoxicity against human HCT15 cells; procedure, shortened: as §1
# SK-MEL-28 = experiment: Cytotoxicity against human SK-MEL-28 cells; procedure, shortened: as §1
# BT-549 = experiment: Cytotoxicity against human BT549 cells; procedure, shortened: as §1
# TK-10 = experiment: Cytotoxicity against human TK10 cells; procedure, shortened: as §2
# HCT-116 = experiment: Cytotoxicity against human HCT116 cells; procedure, shortened: as §1
# DU-145 = experiment: Cytotoxicity against human DU145 cells; procedure, shortened: as §1
# HCC 2998 = experiment: Cytotoxicity against human HCC2998 cells; procedure, shortened: as §1
# M14 = experiment: Cytotoxicity against human M14 cells; procedure, shortened: as §1
# MOLT-4 = experiment: Cytotoxicity against human MOLT4 cells; procedure, shortened: as §1
# A549 = experiment: Cytotoxicity against human A549 cells; procedure, shortened: as §1
# NCI-H23 = experiment: Cytotoxicity against human NCI-H23 cells; procedure, shortened: as §1
# UO-31 = experiment: Cytotoxicity against human UO31 cells; procedure, shortened: as §2
# UACC-257 = experiment: Cytotoxicity against human UACC257 cells; procedure, shortened: as §2
# COLO 205 = experiment: Cytotoxicity against human COLO205 cells
# Procedure, shortened: (§3)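 NCI 60-cell-line panel, five-concentration dose-response. Cytotoxic effect was plotted against log10 drug concentration for each line. GI50 is the molar concentration giving a 50% reduction in net protein increase relative to control cells. LC50 is the concentration lethal to 50% of cells. Both were read from the curves.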
# MDA-MB-231 = experiment: Cytotoxicity against human MDA-MB-231 cells; procedure, shortened: as §1
# A498 = experiment: Cytotoxicity against human A498 cells; procedure, shortened: as §1
# MDA-MB-435 = experiment: Cytotoxicity against human MDA-MB-435 cells; procedure, shortened: as §3
# NCI-H322M = experiment: Cytotoxicity against human NCI-H322M cells; procedure, shortened: as §1
# [2] = Cytotoxicity against human Hs 578T cells; procedure, shortened: as §1
# HL-60 = experiment: Cytotoxicity against human HL60 cells; procedure, shortened: as §1
# OVCAR-5 = experiment: Cytotoxicity against human OVCAR5 cells; procedure, shortened: as §1
# SNB-75 = experiment: Cytotoxicity against human SNB75 cells; procedure, shortened: as §1
# PC-3 = experiment: Cytotoxicity against human PC3 cells; procedure, shortened: as §1
# SW-620 = experiment: Cytotoxicity against human SW620 cells; procedure, shortened: as §2
# SK-MEL-2 = experiment: Cytotoxicity against human SK-MEL-2 cells; procedure, shortened: as §1
# RXF 393 = experiment: Cytotoxicity against human RXF393 cells; procedure, shortened: as §1
# NCI/ADR-RES = experiment: Cytotoxicity against human NCI/ADR-RES cells; procedure, shortened: as §1
# HT-29 = experiment: Cytotoxicity against human HT-29 cells; procedure, shortened: as §3
# NCI-H460 = experiment: Cytotoxicity against human NCI-H460 cells; procedure, shortened: as §1
# EKVX = experiment: Cytotoxicity against human EKVX cells; procedure, shortened: as §1
# NCI-H522 = experiment: Cytotoxicity against human NCI-H522 cells; procedure, shortened: as §1
# [3] = read-out: LC50 (the source's name)
smiles,measurement,setting,value
CN1C(N)=NC(=O)/C1=C/c1cn(Cc2ccccc2Br)c2ccccc12,GI50,MCF7,2.25 µM
same,CC50,MCF7; [3],48.1 µM
same,GI50,IGROV-1,20 µM
same,CC50,IGROV-1; [3],> 100 µM
same,GI50,Malme-3M,3.3 µM
same,CC50,Malme-3M; [3],73.8 µM
same,GI50,SF-268,5.38 µM
same,CC50,SF-268; [3],59.8 µM
same,GI50,LOX IMVI,1.97 µM
same,LC50,LOX IMVI,9.37 µM
same,GI50,[1],1.19 µM
same,LC50 (concentration lethal to 50% of cells),[1],65.9 µM
same,GI50,OVCAR-8,10.1 µM
same,CC50,OVCAR-8; [3],> 100 µM
same,GI50,SK-OV-3,11.9 µM
same,CC50,SK-OV-3; [3],49.9 µM
same,GI50,U-251,3.01 µM
same,CC50,U-251; [3],66.2 µM
same,GI50,OVCAR-3,1.95 µM
same,CC50,OVCAR-3; [3],7.35 µM
same,GI50,T47D,1.68 µM
same,CC50,T47D; [3],13.1 µM
same,GI50,OVCAR-4,2.41 µM
same,CC50,OVCAR-4; [3],25.2 µM
same,GI50,786-0,6.15 µM
same,LC50,786-0,46.2 µM
same,GI50,ACHN,11.8 µM
same,CC50,ACHN; [3],59 µM
same,GI50,K562,2.45 µM
same,CC50,K562; [3],77.4 µM
same,GI50,KM12,5.71 µM
same,CC50,KM12; [3],50.8 µM
same,GI50,SN12C,6.07 µM
same,CC50,SN12C; [3],76.3 µM
same,GI50,MDA-MB-468,1.69 µM
same,LC50,MDA-MB-468,6.9 µM
same,GI50,NCI-H226,1.37 µM
same,LC50,NCI-H226,69.9 µM
same,GI50,SF-295,4.96 µM
same,CC50,SF-295; [3],> 100 µM
same,GI50,HOP-92,2.98 µM
same,CC50,HOP-92; [3],44.5 µM
same,GI50,CCRF-CEM,2.54 µM
same,CC50,CCRF-CEM; [3],36.2 µM
same,GI50,SK-MEL-5,3.38 µM
same,LC50,SK-MEL-5,42.3 µM
same,GI50,HOP-62,8.78 µM
same,CC50,HOP-62; [3],51.2 µM
same,GI50,CAKI-1,68.1 µM
same,CC50,CAKI-1; [3],> 100 µM
same,GI50,SF-539,1.73 µM
same,CC50,SF-539; [3],6.94 µM
same,GI50,SNB-19,4.5 µM
same,CC50,SNB-19; [3],43.8 µM
same,GI50,SR,1.96 µM
same,CC50,SR; [3],72.7 µM
same,GI50,HCT-15,19.8 µM
same,CC50,HCT-15; [3],> 100 µM
same,GI50,SK-MEL-28,4.14 µM
same,CC50,SK-MEL-28; [3],38.4 µM
same,GI50,BT-549,2.05 µM
same,CC50,BT-549; [3],> 100 µM
same,GI50,TK-10,6.84 µM
same,CC50,TK-10; [3],> 100 µM
same,GI50,HCT-116,2.42 µM
same,CC50,HCT-116; [3],30.9 µM
same,GI50,DU-145,82.1 µM
same,CC50,DU-145; [3],68.8 µM
same,GI50,HCC 2998,6.95 µM
same,CC50,HCC 2998; [3],47.2 µM
same,GI50,M14,4.46 µM
same,LC50,M14,47.8 µM
same,GI50,MOLT-4,4.57 µM
same,CC50,MOLT-4; [3],> 100 µM
same,GI50,A549,28.7 µM
same,CC50,A549; [3],> 100 µM
same,GI50,NCI-H23,8.07 µM
same,LC50 (concentration lethal to 50% of cells),NCI-H23,54.8 µM
same,GI50,UO-31,7.95 µM
same,CC50,UO-31; [3],> 100 µM
same,GI50,UACC-257,12.9 µM
same,LC50,UACC-257,66.9 µM
same,GI50,COLO 205,2.21 µM
same,CC50,COLO 205; [3],12.3 µM
same,GI50,MDA-MB-231,4.07 µM
same,LC50,MDA-MB-231,46.7 µM
same,GI50,A498,13.9 µM
same,CC50,A498; [3],53.1 µM
same,GI50,MDA-MB-435,4.97 µM
same,CC50,MDA-MB-435; [3],68.6 µM
same,GI50,NCI-H322M,11 µM
same,CC50,NCI-H322M; [3],> 100 µM
same,GI50,[2],3.97 µM
same,LC50,[2],> 100 µM
same,GI50,HL-60,1.85 µM
same,LC50,HL-60,21 µM
same,GI50,OVCAR-5,2.12 µM
same,CC50,OVCAR-5; [3],29 µM
same,GI50,SNB-75,1.58 µM
same,LC50 (concentration lethal to 50% of cells),SNB-75,18.6 µM
same,GI50,PC-3,10.4 µM
same,CC50,PC-3; [3],48.1 µM
same,GI50,SW-620,3.68 µM
same,CC50,SW-620; [3],43.3 µM
same,GI50,SK-MEL-2,5.73 µM
same,CC50,SK-MEL-2; [3],> 100 µM
same,GI50,RXF 393,2.77 µM
same,CC50,RXF 393; [3],53.7 µM
same,GI50,NCI/ADR-RES,> 100 µM
same,CC50,NCI/ADR-RES; [3],> 100 µM
same,GI50,HT-29,2.18 µM
same,CC50,HT-29; [3],6.94 µM
same,GI50,NCI-H460,3.95 µM
same,CC50,NCI-H460; [3],56.8 µM
same,GI50,EKVX,58.1 µM
same,CC50,EKVX; [3],> 100 µM
same,GI50,NCI-H522,5.38 µM
same,LC50,NCI-H522,> 100 µM
